Source: ChEMBL document CHEMBL4765483 (J Med Chem, 2021)

Assays:
Conditions in all cases: Cell membrane
[1] = biological target: T1, Adenosine receptor A2b (Homo sapiens) (UniProt P29275); assay: Displacement of [3H]DPCPX from human adenosine A2B receptor expressed in HEK293 cell membranes at 1 uM incubated for 30 mins by scintillation counting method
T1 sequence (whole entry): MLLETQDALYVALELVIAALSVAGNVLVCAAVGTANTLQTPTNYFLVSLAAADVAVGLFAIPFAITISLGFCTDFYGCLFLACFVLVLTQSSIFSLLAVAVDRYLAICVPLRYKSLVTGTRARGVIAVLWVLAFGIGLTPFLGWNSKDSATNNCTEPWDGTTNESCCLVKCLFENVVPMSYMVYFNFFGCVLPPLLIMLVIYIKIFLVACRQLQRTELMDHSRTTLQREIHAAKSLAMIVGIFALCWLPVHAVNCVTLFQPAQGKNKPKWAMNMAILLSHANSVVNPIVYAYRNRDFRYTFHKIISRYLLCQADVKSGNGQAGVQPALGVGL

[2] = biological target: T2, Adenosine receptor A3 (Homo sapiens) (UniProt P0DMS8); assay: Displacement of [3H]NECA from adenosine A3 receptor expressed in human HeLa cell membranes at 1 uM incubated for 180 mins by scintillation counting method
T2 sequence (whole entry): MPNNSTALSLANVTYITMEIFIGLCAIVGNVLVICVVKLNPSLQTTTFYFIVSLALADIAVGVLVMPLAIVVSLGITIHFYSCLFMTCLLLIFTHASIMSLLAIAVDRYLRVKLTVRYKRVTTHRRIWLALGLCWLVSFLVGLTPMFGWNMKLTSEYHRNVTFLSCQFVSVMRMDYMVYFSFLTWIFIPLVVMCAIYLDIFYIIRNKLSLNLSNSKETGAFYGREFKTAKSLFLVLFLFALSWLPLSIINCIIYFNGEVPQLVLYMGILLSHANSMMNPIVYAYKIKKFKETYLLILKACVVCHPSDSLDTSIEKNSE
Procedure, shortened: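 hA3AR in HeLa membranes (3 pmol/mg protein) with 10 nM [3H]NECA (KD 8.7 nM); nonspecific binding with 100 μM R-PIA; incubated 180 min at 25 °C, washed, filtered, radioactivity counted.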

[3] = biological target: Adenosine receptor A2a (Homo sapiens) (UniProt P29274); assay: Displacement of [3H]ZM2421385 from adenosine A2A receptor expressed in human HeLa cell membranes at 1 uM incubated for 30 mins by scintillation counting method
Adenosine receptor A2a (Homo sapiens), sequence (P29274 whole entry): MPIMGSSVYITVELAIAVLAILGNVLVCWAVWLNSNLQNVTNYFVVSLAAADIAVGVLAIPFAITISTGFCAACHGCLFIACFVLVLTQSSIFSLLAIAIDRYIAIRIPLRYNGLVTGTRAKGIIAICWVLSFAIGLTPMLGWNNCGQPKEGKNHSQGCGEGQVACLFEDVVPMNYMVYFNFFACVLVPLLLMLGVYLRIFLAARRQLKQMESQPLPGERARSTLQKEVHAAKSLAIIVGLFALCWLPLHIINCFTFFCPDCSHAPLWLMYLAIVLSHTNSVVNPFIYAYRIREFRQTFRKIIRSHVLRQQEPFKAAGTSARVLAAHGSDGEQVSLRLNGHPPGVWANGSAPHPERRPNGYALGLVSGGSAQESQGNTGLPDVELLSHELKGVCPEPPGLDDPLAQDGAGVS

[4] = biological target: T3, Adenosine receptor A1 (Homo sapiens) (UniProt P30542); assay: Displacement of [3H]DPCPX from human adenosine A1 receptor expressed in CHO cell membranes at 1 uM incubated for 60 mins by scintillation counting method
T3 sequence (whole entry): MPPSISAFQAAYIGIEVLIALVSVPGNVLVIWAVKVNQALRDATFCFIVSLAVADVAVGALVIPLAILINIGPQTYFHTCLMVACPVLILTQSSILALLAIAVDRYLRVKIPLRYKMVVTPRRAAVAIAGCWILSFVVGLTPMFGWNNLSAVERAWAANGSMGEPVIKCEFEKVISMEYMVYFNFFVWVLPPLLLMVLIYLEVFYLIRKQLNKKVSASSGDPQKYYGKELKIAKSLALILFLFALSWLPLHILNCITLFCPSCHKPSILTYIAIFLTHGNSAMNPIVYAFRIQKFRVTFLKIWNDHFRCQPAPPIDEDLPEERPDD

SMILES	inhibition [1] [%]	inhibition [2] [%]	inhibition [3] [%]	inhibition [4] [%]	inhibition ([1]; filed as antagonist) [%]
CC1=C(C(=O)OC(C)C)[C@H](c2ccco2)NC(=S)N1	12	2	6	10	–
CC1=C(C(=O)OC(C)(C)C)C(c2ccco2)NC(=O)N1C (racemic)	26	54	20	44	–
CC1=C(C(=O)OC(C)(C)C)C(c2cccs2)NC(=O)N1 (racemic)	38	7	10	26	–
CC1=C(C(=O)OC(C)(C)C)C(c2cccs2)NC(=O)N1C (racemic)	24	22	12	18	–
CC1=C(C(=O)OC(C)(C)C)C(c2cccs2)NC(=S)N1 (racemic)	26	22	7	22	–
CC1=C(C(=O)OC(C)(C)C)C(c2ccoc2)NC(=O)N1C (racemic)	16	12	16	21	–
CC1=C(C(=O)OC(C)(C)C)C(c2ccsc2)NC(=O)N1 (racemic)	–	1	5	15	47
CC1=C(C(=O)OCC(C)C)C(c2ccco2)NC(=O)N1C (racemic)	4	23	3	13	–
CC1=C(C(=O)OCC(C)C)C(c2ccco2)NC(=S)N1 (racemic)	18	10	30	7	–
CC1=C(C(=O)OCC(C)C)C(c2cccs2)NC(=O)N1C (racemic)	2	5	1	9	–
CC1=C(C(=O)OCC(C)C)C(c2ccoc2)NC(=S)N1 (racemic)	1	1	35	12	–
CC1=C(C(=O)OCC(C)C)C(c2ccsc2)NC(=S)N1 (racemic)	15	2	1	8	–

Further lines, results first:

inhibition [1] [%]	inhibition [2] [%]	inhibition [3] [%]	inhibition [4] [%]	inhibition ([1]; filed as antagonist) [%]	SMILES
19	3	21	5	–	CCOC(=O)C1=C(C)NC(=O)N[C@H]1c1ccsc1
9	9	1	3	–	CC1=C(C(=O)OC(C)(C)C)C(c2ccco2)NC(=S)N1 (racemic)
26	16	22	16	–	CC1=C(C(=O)OC(C)(C)C)C(c2ccsc2)NC(=S)N1 (racemic)
–	–	37	–	–	CC1=C(C(=O)OC(C)C)C(c2ccco2)NC(=O)N1C (racemic)
–	17	–	–	–	CC1=C(C(=O)OC(C)C)C(c2cccs2)NC(=O)N1C (racemic)
37	–	–	–	–	CC1=C(C(=O)OC(C)C)C(c2ccoc2)NC(=O)N1C (racemic)
–	–	22	35	51	CC1=C(C(=O)OC(C)C)C(c2ccsc2)NC(=O)N1C (racemic)
12	4	2	1	–	CC1=C(C(=O)OCC(C)C)C(c2cccs2)NC(S)=N1 (racemic)
1	16	4	4	–	CC1=C(C(=O)OCC(C)C)C(c2ccoc2)NC(=O)N1C (racemic)
–	4	12	32	41	CC1=C(C(=O)OCc2ccccc2)C(c2ccco2)NC(=S)N1 (racemic)
–	18	3	50	50	CC1=C(C(=O)OCc2ccccc2)C(c2cccs2)NC(=O)N1C (racemic)
–	24	63	34	45	CC1=C(C(=O)OCc2ccccc2)C(c2cccs2)NC(=S)N1 (racemic)
